What was measured:
[1] = Tissue distribution study in vivo; design: species or system BALB/c nude mice; settings: iv 10 µg DiR per mouse, 2–24 hours
Method in brief: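 Male BALB/c nude mice (4–6 weeks, about 20 g) bore subcutaneous right-back tumours from 2×10^6 HepG2 cells. At about 300 mm3 they were randomised to saline, free DiR or DiR-loaded nanoparticles, given as a single tail-vein injection. Imaging was under isoflurane at 745/820 nm excitation/emission, at 2, 4, 6, 8, 12 and 24 h. At 24 h, excised organs and tumours were imaged and quantified as total radiant efficiency.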

HepG2-TS = experiment: CCK-8 cytotoxicity assay in HepG2 tumor spheres; type: cell-based, human
Method in brief: (§1)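 Cells seeded at 5×10^3/well and left overnight at 37°C to attach. They were then exposed for 48 h to graded concentrations of each agent alone or combined at fixed molar ratios (4:1, 2:1, 1:1, 1:2, 1:4). CCK-8 was added for about 2 h and A450 read. Viability = (AE–AB)/(AC–AB)×100%, using untreated and blank wells. HepG2 were grown in DMEM/10% FBS. Spheres were grown in DMEM-F12 with B27, ITS, 20 ng/mL EGF and bFGF, dissociated with Accutase and passed through a 100-µm sieve.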

HepG2 cells [2] = experiment: Colony formation assay; type: cell-based, human; settings: DOX and ELC 0.01 µM, 24 hours treatment, 8–10 days growth
Method in brief: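 HepG2 cells were maintained in DMEM with 10% FBS and penicillin/streptomycin at 37°C, 5% CO2. They were seeded at 1×10^5 cells/well, left overnight, then exposed 24 h to free or nanoparticle test compounds (each drug at 0.01 µM final). Cells were trypsinized, reseeded at 800 cells/well and grown 8–10 days at 37°C. Colonies were stained with 1% crystal violet for 20 min at room temperature and counted by microscope.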

HepG2 cells [3] = experiment: Tumor sphere formation assay; type: cell-based, human; settings: DOX and ELC 0.15 µM, 7 days
Method in brief: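 Trypsinized HepG2 cells were seeded at 500 cells/well in ultra-low-attachment wells in DMEM/F12 with 1× B27, 1× ITS, 20 ng/mL EGF and 20 ng/mL bFGF, then left overnight. Cells were exposed to free or nanoparticle test compounds (each drug at 0.15 µM final). After 7 days, tumor spheres were counted by microscope.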

HepG2 cells [4] = experiment: CCK-8 cytotoxicity assay in HepG2 cells; type: cell-based; settings: Homo sapiens, HepG2, 48 h
Method in brief: as §1

Row | DiR signals in real-time in vivo images [1] | Compound | IC50 (HepG2-TS; HepG2-TS, 48 hours, CCK-8) [µM] | number of colonies formed (HepG2 cells [2]) | tumor sphere formation (HepG2 cells [3]) | IC50 (HepG2 cells [4]) [µM] | IC50 (HepG2-TS; Homo sapiens, HepG2, 48 h) [µM]
1 | No obvious DiR signals | CCCCCCCCCCCCCCCCCCN1/C(=C/C=C/C=C/C=C/C2=[N+](CCCCCCCCCCCCCCCCCC)c3ccccc3C2(C)C)C(C)(C)c2ccccc21.[I-] [free DiR] |  |  |  |  | 
2 |  | COc1cccc2c1C(=O)c1c(O)c3c(c(O)c1C2=O)C[C@@](O)(C(=O)CO)C[C@@H]3O[C@H]1C[C@H](N)[C@H](O)[C@H](C)O1 [DOX, doxorubicin] | 0.477 ± 0.0514 | reduced the formation of colonies compared with the control | decreased tumor sphere formation compared with that in the control |  | 
3 |  | COc1cc2c(cc1OC)CN(CCc1ccc(NC(=O)c3cccc4c(=O)c5cccc(OC)c5[nH]c34)cc1)CC2 [ELC, elacridar] |  | reduced the formation of colonies compared with the control | decreased tumor sphere formation compared with that in the control | 9.27 ± 2.61 | 13.7 ± 4.27

Reference: article PMC6207383 (International Journal of Nanomedicine, 2018)
